# Activity calls are given as the source filed them. No cut-off for these calls is given here.
# Experiments:
# [1] = system: Human immunodeficiency virus 1; experiment: Antiviral activity against HIV1 NL4.3 infected in human TZM-bl cells using compound gel formulation incubated for 72 hrs by luciferase based transwell assay; format: functional, organism-based; details: Human immunodeficiency virus 1, NL4.3, TZM-bl
# Summary of the method: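 Transwell format, gel reformulated without β-cyclodextrins. TZM-bl cells (4 × 10⁴/apical chamber, 3 μm pore) cultured overnight. 60 TCID₅₀ NL4.3 added apically with gel at 50%, final drug 5000–0.5 nM (tenfold steps); medium in basal compartment. Blank gel used for virus titration. Luciferase read-out; triplicates.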
# [2] = system: Human immunodeficiency virus 1; experiment: Antiviral activity against HIV1 NL4.3 expressing reverse transcriptase L100I mutant infected in human TZM-bl cells incubated for 30 mins prior to infection measured after 48 hrs by luciferase assay; format: functional, organism-based; details: Human immunodeficiency virus 1, NL4.3, TZM-bl
# Summary of the method: (§1)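 TZM-bl cells (10,000/well at 10⁵ cells/mL, medium with 30 μg/mL DEAE dextran) preincubated 30 min at 37 °C, 5% CO₂ with serial compound dilutions. Then 200 TCID₅₀ mutant HIV-1 added per well. After 48 h, luciferase read. Triplicate wells, at least two independent experiments. % inhibition versus untreated controls fitted by nonlinear regression to give EC₅₀.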
# [3] = system: Human immunodeficiency virus 1; experiment: Antiviral activity against HIV1 NL4.3 expressing reverse transcriptase K101E mutant infected in human TZM-bl cells incubated for 30 mins prior to infection measured after 48 hrs by luciferase assay; format: functional, organism-based; details: Human immunodeficiency virus 1, NL4.3, TZM-bl; summary of the method: as §1
# [4] = system: Human immunodeficiency virus 1; experiment: Antiviral activity against HIV1 NL4.3 expressing reverse transcriptase V90I mutant infected in human TZM-bl cells incubated for 30 mins prior to infection measured after 48 hrs by luciferase assay; format: functional, organism-based; details: Human immunodeficiency virus 1, NL4.3, TZM-bl; summary of the method: as §1
# [5] = Cytotoxicity against human TZM-bl cells assessed as reduction in cell viability after 2 days by WST-1 assay; format: cell-based
# Summary of the method: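 10 000 TZM-bl cells cultured 48 h with serial compound dilutions; WST-1 added and absorbance at 450 nm read after 90 min. Three replicate wells, ≥2 independent experiments; % viability vs untreated controls, CC₅₀ by nonlinear regression.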
# [6] = system: Human immunodeficiency virus 1; experiment: Antiviral activity against HIV1 NL4.3 expressing reverse transcriptase E138K mutant infected in human TZM-bl cells incubated for 30 mins prior to infection measured after 48 hrs by luciferase assay; format: functional, organism-based; details: Human immunodeficiency virus 1, NL4.3, TZM-bl; summary of the method: as §1
# [7] = system: Human immunodeficiency virus 1; experiment: Antiviral activity against HIV1 NL4.3 infected in human TZM-bl cells incubated for 30 mins prior to infection measured after 48 hrs by luciferase assay; format: functional, organism-based; details: Human immunodeficiency virus 1, NL4.3, TZM-bl
# Summary of the method: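 TZM-bl cells (10 000/well, 10⁵ cells/mL in medium with 30 μg/mL DEAE dextran) preincubated 30 min at 37 °C, 5% CO₂ with serial compound dilutions; 200 TCID₅₀ HIV-1 WT or mutant virus added, luciferase read after 48 h. Triplicate wells, ≥2 independent experiments; % inhibition vs untreated controls, EC₅₀ by nonlinear regression.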
# [8] = system: Human immunodeficiency virus 1; experiment: Antiviral activity against HIV1 NL4.3 expressing reverse transcriptase K103N mutant infected in human TZM-bl cells incubated for 30 mins prior to infection measured after 48 hrs by luciferase assay; format: functional, organism-based; details: Human immunodeficiency virus 1, NL4.3, TZM-bl; summary of the method: as §1
# [9] = system: Human immunodeficiency virus 1; experiment: Antiviral activity against HIV1 NL4.3 expressing reverse transcriptase Y181C mutant infected in human TZM-bl cells incubated for 30 mins prior to infection measured after 48 hrs by luciferase assay; format: functional, organism-based; details: Human immunodeficiency virus 1, NL4.3, TZM-bl; summary of the method: as §1
# [10] = system: Human immunodeficiency virus 1; experiment: Antiviral activity against HIV1 NL4.3 expressing reverse transcriptase V106A mutant infected in human TZM-bl cells incubated for 30 mins prior to infection measured after 48 hrs by luciferase assay; format: functional, organism-based; details: Human immunodeficiency virus 1, NL4.3, TZM-bl; summary of the method: as §1
# [11] = target: Human immunodeficiency virus type 1 reverse transcriptase (Human immunodeficiency virus 1, UniProt Q72547); experiment: Inhibition of recombinant HIV1 His-tagged p66/p51 reverse transcriptase expressed in Escherichia coli assessed as reduction in [3H]dTTP incorporation using poly(rA)-oligo(dT) (12 to 18 bp) as template/primer incubated for 20 mins by scintillation counting method
# [12] = Effective permeability of compound at pH 7.4 after 5 hrs by PAMPA; format: ADME; details: read-out: Peff
# Summary of the method: (§2)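 Filter coated with 1% w/v phosphatidylcholine in dodecane; acceptor 50% DMSO in phosphate buffer. 5 h at room temperature with gentle shaking; LC-UV at 280 nm on both sides; Pe calculated in cm/s. Three plates on different days.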
# [13] = Effective permeability of compound at pH 4.2 after 5 hrs by PAMPA; format: ADME; details: read-out: Peff; summary of the method: as §2
# Liver microsome = experiment: Metabolic stability in liver microsomes (unknown origin) assessed as parent compound remaining; format: ADME; details: human
# [14] = Cytotoxicity against human TZM-bl cells assessed as reduction in cell viability at 5% gel formulation of compound after 2 days by WST-1 assay; format: cell-based; details: 48 h
# [15] = Chemical stability in pH 4.2 solution assessed as drug recovery using compound gel formulation incubated for 1 month at room temperature under dark condition; format: physicochemical; details: pH 4.2 solution (compound gel formulation), read-out: Drug recovery
# Summary of the method: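 Gel at pH 4.2 (vaginal formulation) with final drug concentration 17 μM stored 1 month at room temperature without light; drug recovery measured, with viscosity and pH monitored.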
# [16] = system: Human immunodeficiency virus 1; experiment: Antiviral activity against HIV1 NL4.3 infected in human TZM-bl cells using compound gel formulation incubated for 30 mins prior to infection measured after 48 hrs by luciferase assay; format: functional, organism-based; details: Human immunodeficiency virus 1, NL4.3, TZM-bl
# Summary of the method: (§3)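 Gel formulation tested by the free-drug TZM-bl procedure alongside free drug in solution and blank gel: 10 000 cells with 30 μg/mL DEAE dextran, 30 min preincubation at 37 °C, 200 TCID₅₀ virus, luciferase after 48 h. Each concentration in triplicate; EC₅₀ from % inhibition vs untreated controls by nonlinear regression.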
# [17] = Selectivity index, ratio of CC50 for human TZM-bl cells to EC50 for HIV1 NL4.3 infected in human TZM-bl cells; format: toxicity, cell-based; details: read-out: Ratio CC50/EC50
# Summary of the method: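 SI = CC50/EC50 in TZM-bl cells. EC50: 10 000 cells (10⁵/mL, 30 μg/mL DEAE dextran) preincubated 30 min at 37 °C with serial compound dilutions, then infected with 200 TCID50 virus; luciferase read at 48 h. CC50: 10 000 cells given serial dilutions for 48 h; WST-1 absorbance at 450 nm after 90 min. Triplicates, ≥2 experiments; nonlinear regression.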
# [18] = system: Human immunodeficiency virus 1; experiment: Antiviral activity against HIV1 NL4.3 infected in human TZM-bl cells using compound gel formulation stored at room temperature in dark for 1 month incubated for 30 mins with cells prior to infection measured after 48 hrs by luciferase assay; format: functional, organism-based; summary of the method: as §3
SMILES,EC50 [3] [nM],CC50 at 48 h [5] [nM],EC50 [6] [nM],EC50 [7] [nM],EC50 [8] [nM],EC50 [9] [nM],EC50 [10] [nM],also measured
C[C@H](Cn1cnc2c(N)ncnc21)OCP(=O)(O)O [TENOFOVIR ANHYDROUS],,,,,,,,EC50 [1]: 3000 nM
Cc1c(C(C)c2c(F)cccc2F)nc(N(C)Cc2ccc(N3CCN(C)CC3)cc2)[nH]c1=O (centres undefined),138,26200,42,7.9,2460,331,,EC50 [2]: 1570 nM; EC50 [4]: 22 nM
COc1ccc(CN(C)c2nc(Cc3c(Cl)cccc3Cl)c(C)c(=O)[nH]2)cc1,,17900,,15,,680,10,IC50 [11]: 5 nM
COc1ccc(CN(C)c2nc(C(C)c3c(F)cccc3F)cc(=O)[nH]2)cc1 (centres undefined),17,48100,9.1,2.6,34,94,0.87,
Cc1c(Cc2c(Cl)cccc2Cl)nc(N(C)Cc2ccc(N3CCNCC3)cc2)[nH]c1=O,,20700,,110,,,,
Cc1c(C(C)c2c(Cl)cccc2Cl)nc(N(C)Cc2ccc(N3CCNCC3)cc2)[nH]c1=O (centres undefined),,13200,,102,,,,
Cc1cc(C)c(Nc2ccnc(Nc3ccc(C#N)cc3)n2)c(C)c1 [DAPIVIRINE],,3400,,1.3,,,,
Cc1c(Cc2c(Cl)cccc2Cl)nc(N(C)Cc2ccc([N+](=O)[O-])cc2)[nH]c1=O,51,19500,35,8.6,367,201,,EC50 [2]: 220 nM; EC50 [4]: 13 nM; Papp at 5 h [12]: 10.9 ×10⁻⁶ cm/s; Papp at 5 h [13]: 1.9 ×10⁻⁶ cm/s; Stability (Liver microsome): 99%; IC50 [11]: 7.85 nM
Cc1c(Cc2c(Cl)cccc2Cl)nc(N(C)Cc2ccc(N3CCN(C)CC3)cc2)[nH]c1=O,> 1000,3200,274,94,792,704,18,Papp at 5 h [12]: 1.37 ×10⁻⁶ cm/s; Papp at 5 h [13]: 0.58 ×10⁻⁶ cm/s; Stability (Liver microsome): 99%
COc1ccc(C2CC2CSc2nc(C(C)c3c(F)cccc3F)c(C)c(=O)[nH]2)cc1 (centres undefined),450,31100,246,93,549,1610,56,
COc1ccc(CN(C)c2nc(C(C)c3c(F)cccc3F)c(C)c(=O)[nH]2)cc1 (centres undefined),31,88800,17,3.3,102,80,,EC50 [2]: 84 nM; Activity [14]: Toxic; EC50 [4]: 8.7 nM; EC50 [1]: 30 nM; remaining at 730.5 h [15]: 100%; EC50 [16]: 2.3 nM; Papp at 5 h [12]: 5.54 ×10⁻⁶ cm/s; Papp at 5 h [13]: 3.78 ×10⁻⁶ cm/s; selectivity ratio [17]: > 10000; Stability (Liver microsome): 99%; Activity [18]: Active
Cc1c(C(C)c2c(Cl)cccc2Cl)nc(N(C)Cc2ccc([N+](=O)[O-])cc2)[nH]c1=O (centres undefined),,> 50000,,104,,,,
Cc1c(C(C)c2c(F)cccc2F)nc(N(C)Cc2ccc([N+](=O)[O-])cc2)[nH]c1=O (centres undefined),134,> 50000,65,10,518,814,,EC50 [2]: 1500 nM; EC50 [4]: 30 nM
COc1ccc(CN(C)c2nc(C(C)c3c(Cl)cccc3Cl)c(C)c(=O)[nH]2)cc1 (centres undefined),,> 100000,,12,,209,10,IC50 [11]: 17 nM
Cc1c(C(C)c2c(Cl)cccc2Cl)nc(N(C)Cc2ccc(N3CCN(C)CC3)cc2)[nH]c1=O (centres undefined),294,> 10000,103,29,1040,627,6.3,Papp at 5 h [12]: 0.91 ×10⁻⁶ cm/s; Stability (Liver microsome): 99%
Cc1c(Cc2c(Cl)cccc2Cl)nc(N(C)Cc2ccc(N3CCOCC3)cc2)[nH]c1=O,,9900,,657,,,,Papp at 5 h [12]: 21.9 ×10⁻⁶ cm/s; Stability (Liver microsome): 99%; IC50 [11]: 90 nM
Cc1c(Cc2c(Cl)cccc2Cl)nc(N(C)Cc2ccc(N3CCN(C(=O)OC(C)(C)C)CC3)cc2)[nH]c1=O,,2590,,2930,,,,
Cc1c(C(C)c2c(Cl)cccc2Cl)nc(N(C)Cc2ccc(N3CCOCC3)cc2)[nH]c1=O (centres undefined),942,38400,256,86,1500,1290,15,
Cc1c(C(C)c2c(F)cccc2F)nc(N(C)Cc2n[nH]c3ccccc23)[nH]c1=O (centres undefined),> 10000,> 100000,950,329,> 10000,> 10000,,EC50 [2]: > 10000 nM; EC50 [4]: 687 nM

# From ChEMBL document CHEMBL3784955, “Development and in Vitro Evaluation of a Microbicide Gel Formulation for a Novel Non-Nucleoside Reverse Transcriptase Inhibitor Belonging to the N-Dihydroalkyloxybenzyloxopyrimidines (N-DABOs) Family” (J Med Chem, 2016)
